From PubChem BioAssay
Jurkat NFkB inh = lowers PMA/ionomycin-induced NF-kB signal in Jurkat cells | actives 0.53% (n = 330,000) | PMA/ionomycin-induced NF-kB luciferase reporter, luminescence | inhibition, % at 4 µM | AID 435003; in the data active = inhibition above about 50%
UPR CHOP act = apoptotic UPR (CHOP) activation; AID 449763; CHO-CHOP luciferase reporter, luminescence; percent of tunicamycin response over DMSO baseline; activation, % at 10 µM; actives 0.34% (n = 330,000);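 active = at 10 µM dose, activation of 40% or more, normalized to positive control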;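 note: 100% = tunicamycin at 10 µg/mL and 0% = DMSO alone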
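Dosing – one dose, 10 µM in 0.5% DMSO · System – CHO-CHOP cells, stable luciferase reporter of PERK-eIF2a-CHOP signalling · Input – 500 cells/well · Control set – tunicamycin 10 µg/mL final as positive, DMSO-only wells as negative · Timing – 6 h compound treatment, 37 °C · Measure – % activation vs tunicamycin · Technique – luminescence read with Steady-Glo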
CHOP inh = CHOP inhibition in unfolded protein response; inhibition, % at 10 µM; AID 2732; actives 3.8% (n = 220,000); CHO-K1 CHOP-promoter luciferase, tunicamycin-induced, 15-18 h;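 active = compounds that reduced the stress-induced luciferase reporter signal by more than about 70% of percent inhibition, limit read from the data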;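 note: 0% = tunicamycin plus vehicle and 100% = wells without tunicamycin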
XBP1 UPR activ = activators of adaptive arm of unfolded protein response (XBP1) | CHO-XBP1 luciferase reporter, IRE1-XBP1 UPR activation, luminescence; percent of tunicamycin response, DMSO as zero | activation, % at 20 µM | actives 0.33% (n = 330,000) | AID 463104;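 active = versus positive control, 20 µM dose yields 30% or more activation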;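 note: 100% = tunicamycin at 10 µg/mL and 0% = DMSO only wells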
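Material: CHO-XBP1 cells stably carrying IRE1-XBP1-driven luciferase reporter / Amount: 1000 cells per well / Compound: 20 µM, 1% DMSO / Times: 6 h treatment, 37 °C / Detection: luciferase luminescence / Measure: % activation of reporter signal versus tunicamycin and DMSO controls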
697 NFkB inh = inhibitors of the PMA/ionomycin-induced NF-kB reporter in 697 B cells; 697 B-cell NF-kB luciferase reporter, 16 h; inhibition, % at 4 µM; actives 0.33% (n = 330,000); AID 435022; in the data active = inhibition above about 35%
Jurkat NFkB conf = lowers PMA/ionomycin-induced NF-kB signal in Jurkat cells. actives 27% (n = 2,700). shares compounds with Jurkat NFkB inh. Jurkat NF-kB luciferase, 16 h. inhibition, % at 4 µM;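 active = inhibition reaching about 45% at 4 µM in either replicate, limit read from the data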;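 note: plate controls were PMA/ionomycin stimulated DMSO wells for no effect and unstimulated DMSO wells for full effect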
* = called active by the depositor; x = not tested or not shown. This is one part of a sample in which hits are shown more often than they occur.

SMILES	Jurkat NFkB inh	UPR CHOP act	CHOP inh	XBP1 UPR activ	697 NFkB inh	Jurkat NFkB conf
COc1nc(Cl)cn(-c2ccc(C)cc2)c1=O	4.3	2.8	-3.1	-1.5	21.0	x
O=C(Nc1nnc(CCc2ccccc2)s1)c1cccc(F)c1	-20.7	3.4	x	1.1	-45.5	x
COc1cc(N/N=C/c2ccc(N(C)C)cc2)ncn1	-155.2	-3.2	3.2	-11.3	-233.7	-92.9
Cc1ccc(S(=O)(=O)NCC(C)n2nc(C)nc2C)cc1 (configuration not stated)	-1.3	3.3	x	-1.2	5.7	x
CC(=O)c1ccc(N(C(=O)Cc2c[nH]c3ccccc23)C(C(=O)NC2CCCCC2)c2cccs2)cc1 (configuration not stated)	-28.8	0.0	-3.0	0.2	-16.4	x
Cc1ccc(OCC(=O)c2cc(C)n(-c3ccccc3)c2C)c([N+](=O)[O-])n1	76.0*	-4.8	68.2	-4.5	12.4	11.2
Fc1ccccc1CSc1nnc(-c2ccccc2)o1	-155.8	1.7	0.4	1.4	-149.6	-64.9
CCOc1ccc2c(c1)sc(N)[n+]2Cc1cc(C)cc2cccnc12	62.4*	-0.8	7.6	1.8	-80.1	51.2*
Fc1ccccc1/C=N/Nc1nc(-c2ccccn2)nc2ccccc12	61.0*	168.1*	54.2	4.9	-23.3	-8.0
Cc1ccc(NS(=O)(=O)c2ccc(-c3cnc(C4CC4)o3)cc2)c(C)c1	54.1*	3.2	x	5.5	-28.3	60.5*
O=C1CC(=O)Nc2cc(S(=O)(=O)Nc3ccc(F)cc3Cl)ccc2N1	6.6	1.6	x	-3.6	12.8	x
COC(=O)c1ccc(C(=O)NC2CCCc3c2cnn3-c2cc(F)cc(F)c2)nc1 (configuration not stated)	52.0*	1.0	x	0.1	-70.9	32.2
O=[N+]([O-])c1ccc(O)c(/C=N/Nc2ccc(Cl)nn2)c1	53.4*	19.1	75.1*	5.2	-121.2	78.2*
O=C(CSCc1ccccc1Cl)Nc1ccc2c(c1)OCCO2	-161.7	0.9	24.8	4.7	-31.9	-89.4
Cc1ccc(NC(=O)COC(=O)[C@@H]2CC(O)CN2S(=O)(=O)c2ccc3c(c2)OCCO3)cc1 (some centres not stated)	-1.9	-1.6	x	-2.5	-14.7	x
O=C(/C=C/Nc1ccc(F)c(F)c1)c1cccs1	-181.6	3.9	-3.9	-1.8	-240.0	6.2
CCC(C)Sc1nc2c(cnn2-c2ccc(C)c(C)c2)c(=O)[nH]1 (configuration not stated)	0.2	0.7	12.2	6.8	-11.3	x
COC(=O)c1[nH]c2c(c1C)C(=O)CC(c1cccc(OC)c1)C2 (configuration not stated)	62.5*	2.4	x	4.3	-54.4	55.5*
COc1cc(C(=O)Nc2cccc(NC(=O)c3ccccc3)c2)cc(OC)c1OC	0.9	-1.0	x	-6.1	4.4	x
CCOC(=O)c1ccc(NC(=O)N2CCc3ccccc32)cc1	-157.4	2.6	20.3	0.6	-92.2	-92.9
CSc1nccc(-c2nn(-c3ccc(C)cc3)ccc2=O)n1	57.6*	0.5	x	1.6	-3.8	48.8*
O=C(c1cc2c(ccc3ccccc32)o1)N1CCCCC1	-155.8	2.3	x	-6.2	-199.9	-120.2
O=C(c1ccccc1)c1nn(-c2ccc(Cl)cc2)c(=O)cc1C(F)(F)F	98.5*	8.0	89.8*	2.3	-130.8	80.0*
Cc1c(C(=O)OC2CCCCC2)[nH]c2c1C(=O)CC(C)(C)C2	-33.2	1.1	38.7	-1.6	-102.3	x
Cc1ccc(C(=O)Nc2ccc(-c3csc(C)n3)cc2)cc1	-121.7	7.3	-6.1	4.7	-80.6	x
SMILES	Jurkat NFkB inh	UPR CHOP act	CHOP inh	XBP1 UPR activ	697 NFkB inh	Jurkat NFkB conf
O=C1C2C(C(=O)N1c1ccccc1)N1CCCN1C2c1ccccc1 (configuration not stated)	-1.1	-0.9	16.5	0.4	-10.4	x
COc1ccc2c(C)nc(Nc3nc(-c4ccccc4)cc(=O)[nH]3)nc2c1	89.4*	-6.6	19.6	9.1	-14.2	37.5*
COc1ccc(/C=N/N2CCN(c3ccccc3OC)CC2)cc1OC	-5.1	0.0	-4.4	1.7	4.3	x
COc1ccccc1NS(=O)(=O)c1cc(NC(=O)COc2ccccc2F)ccc1N1CCOCC1	-1.0	1.4	x	5.2	-32.6	x
COc1ccccc1S(=O)(=O)Cc1ccc(C(=O)N2CCN(c3ccc(C)cc3)C(C)C2)o1 (configuration not stated)	-4.4	-0.2	-17.6	1.1	-11.6	x
CN(CC(=O)NCC1CCCCC1)CC(=O)Nc1ccc(F)cc1	-6.5	0.3	x	0.0	-7.0	x
O=C(COc1ccccc1F)NCC(c1ccc(F)cc1)N1CCOCC1 (configuration not stated)	-22.1	-0.3	x	0.1	-32.8	x
Cc1nc(-c2ccc(NC(=O)c3ccccc3)cc2)cs1	-194.9	0.1	2.2	-8.3	-84.9	-124.8
Cc1ccsc1C(=O)Nc1nc2ccccc2[nH]1	-157.2	0.1	-20.3	-1.5	-198.3	-67.1
COC(=O)c1nn(-c2ccccc2)c(=O)cc1Oc1ccc(Cl)cc1	3.2	0.4	-11.3	1.7	19.1	x
COc1ccc(-c2cn3cc(C)ccc3n2)cc1Br	-178.0	-1.7	21.5	-0.8	-222.8	-79.4
O=C(Nc1cccnc1)c1cc2c(ccc3ccccc32)o1	-165.5	2.7	7.0	-2.7	-5.4	-114.8
COC(=O)c1sc(N)c(C(=O)OC)c1COC(=O)c1c(C)noc1C	67.6*	-0.5	x	-0.2	-11.3	21.1
N#Cc1cc2nc(O)c(O)nc2cc1[N+](=O)[O-]	2.5	1.1	-0.6	-7.3	-16.0	x
CC(C)c1ccccc1NC(=O)Cn1c(-c2ccccc2Cl)nc2ccccc21	10.6	1.6	11.1	-2.4	10.1	x
CCOc1ccc(S(=O)(=O)N2c3ccccc3CC2C)cc1 (configuration not stated)	70.9*	-1.2	x	7.5	10.0	50.7*
COc1ccc2cc(-c3ccsc3)ncc2c1	-150.6	4.9	x	1.2	-156.5	-92.2
COc1ccc(N2C(=O)c3ccccc3NC2(C)C)cc1	-84.5	1.6	-37.2	-5.0	-53.8	x
CN(CC(=O)Nc1c(Cl)cccc1Cl)C(=O)C1=COCCO1	9.4	0.4	x	-0.9	11.3	x
CCn1cc(C(=O)NC2CCCc3c2cnn3-c2cccc(C)c2C)cn1 (configuration not stated)	73.8*	5.5	x	-1.7	-25.8	66.2*
COc1ccc(NC(=S)NNC(=O)c2ccccc2OC(F)F)cc1	52.9*	-1.7	-11.5	1.2	-41.5	26.6
CCC(=O)NC(c1ccc(OC)cc1)c1cc(Cl)c2cccnc2c1O (configuration not stated)	14.5	-1.0	12.5	4.3	-23.5	x
CCOCCOC(=O)c1[nH]c2c(c1C)C(=O)CC(c1cccs1)C2 (configuration not stated)	74.8*	-1.3	-50.5	10.1	15.6	46.1
CC(=O)c1cccc(Nc2nc(-c3ccccc3)cs2)c1	-265.2	5.9	6.2	1.3	-221.5	-103.0
